Assays:
[1] = target: T1, Histamine H3 receptor (Rattus norvegicus, UniProt Q9QYN8); experiment: Affinity against rat Histamine H3 receptor using [3H]N-alpha-methyl histamine
In short: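 Male Sprague–Dawley rat brain homogenate without cerebellum (800 μg) incubated 1 h at 25 °C in 50 mM Na₂HPO₄/KH₂PO₄, pH 7.5, with 0.25 nM [³H]Nα-methylhistamine. Filtered on GF/B, scintillation counted. Nonspecific binding with 10 μM thioperamide. IC50 by log probit; Ki = IC50/(1+L/Ka), Ka from Rosenthal analysis of saturation at 0.1–3.0 nM. Mean ± SE.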

[2] = target: T2, Histamine H3 receptor (Homo sapiens, UniProt Q9Y5N1); experiment: Inhibition of human Histamine H3 receptor
[3] = target: T2, Histamine H3 receptor; experiment: Inhibition of human H3-receptor using [3H]N-alpha-methyl histamine
In short: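 Membrane fractions from stably transfected CHO cells expressing human H3 receptor; radioligand displacement binding.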

[4] = target: Histamine H4 receptor (Homo sapiens, UniProt Q9H3N8); experiment: Inhibition of human Histamine H4 receptor
[5] = target: T1, Histamine H3 receptor; experiment: Inhibition of rat Histamine H3 receptor using [3H]N-alpha-methyl histamine
In short: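 Male Sprague–Dawley rat brain (minus cerebellum) homogenate, 800 μg, incubated 1 h at 25 °C in 50 mM Na2HPO4/KH2PO4 pH 7.5 with 0.25 nM radioligand. Bound ligand separated on GF/B filters and counted by scintillation; nonspecific binding taken with 10 μM thioperamide. […] Mean ± SE.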

T2 sequence (Q9Y5N1 whole entry): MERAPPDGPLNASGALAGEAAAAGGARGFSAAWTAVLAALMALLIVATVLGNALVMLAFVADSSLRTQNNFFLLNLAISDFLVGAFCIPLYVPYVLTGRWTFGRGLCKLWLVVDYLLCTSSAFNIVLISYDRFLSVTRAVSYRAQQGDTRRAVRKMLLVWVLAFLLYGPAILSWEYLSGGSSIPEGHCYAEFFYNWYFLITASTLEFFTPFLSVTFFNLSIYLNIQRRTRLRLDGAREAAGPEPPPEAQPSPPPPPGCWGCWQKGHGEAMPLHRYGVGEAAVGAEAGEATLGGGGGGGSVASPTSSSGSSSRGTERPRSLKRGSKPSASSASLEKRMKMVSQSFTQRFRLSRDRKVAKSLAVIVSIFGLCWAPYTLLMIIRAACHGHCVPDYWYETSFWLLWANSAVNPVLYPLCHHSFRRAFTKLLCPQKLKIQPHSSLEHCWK
T1 sequence (Q9QYN8 whole entry): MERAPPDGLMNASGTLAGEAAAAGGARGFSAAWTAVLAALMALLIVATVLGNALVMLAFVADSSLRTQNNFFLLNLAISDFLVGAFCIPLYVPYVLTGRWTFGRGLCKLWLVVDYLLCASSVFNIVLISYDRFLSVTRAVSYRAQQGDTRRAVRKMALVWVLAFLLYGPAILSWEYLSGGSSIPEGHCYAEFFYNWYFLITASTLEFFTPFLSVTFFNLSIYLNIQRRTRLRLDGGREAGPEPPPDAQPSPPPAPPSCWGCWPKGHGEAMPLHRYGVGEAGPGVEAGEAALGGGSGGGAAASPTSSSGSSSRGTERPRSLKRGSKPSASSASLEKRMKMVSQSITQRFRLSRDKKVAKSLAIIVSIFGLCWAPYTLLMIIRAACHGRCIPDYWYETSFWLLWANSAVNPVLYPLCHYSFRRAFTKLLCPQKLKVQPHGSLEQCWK
Chain of Histamine H4 receptor (Q9H3N8 whole entry): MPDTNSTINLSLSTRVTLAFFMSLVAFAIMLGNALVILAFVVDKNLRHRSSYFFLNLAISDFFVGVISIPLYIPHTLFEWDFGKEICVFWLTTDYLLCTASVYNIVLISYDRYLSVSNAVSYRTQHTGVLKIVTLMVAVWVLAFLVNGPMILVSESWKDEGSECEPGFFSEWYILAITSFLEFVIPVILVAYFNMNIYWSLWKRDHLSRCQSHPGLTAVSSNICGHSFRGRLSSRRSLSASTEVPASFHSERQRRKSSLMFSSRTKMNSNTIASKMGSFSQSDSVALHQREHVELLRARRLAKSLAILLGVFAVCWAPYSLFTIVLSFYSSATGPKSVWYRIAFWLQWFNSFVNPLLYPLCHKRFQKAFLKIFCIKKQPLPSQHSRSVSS

| Compound | Ki [1] [nM] | EC50 [2] [nM] | further results |
| --- | --- | --- | --- |
| NC[C@H]1C[C@@H]1c1cnc[nH]1 | 10.1 |  |  |
| NC[C@H]1C[C@H]1c1cnc[nH]1 | 64.7 |  |  |
| N[C@H]1C[C@H]1c1c[nH]cn1 | 1380 |  |  |
| NC[C@@H]1C[C@H]1c1c[nH]cn1 | 22.6 |  |  |
| NC[C@@H]1C[C@@H]1c1cnc[nH]1 | 2.5 | 96 |  |
| NCC[C@H]1C[C@H]1c1cnc[nH]1 | 4.78 | 1410 |  |
| N[C@@H]1C[C@@H]1c1c[nH]cn1 | 91.2 |  | EC50 [3]: 2330 nM |
| NCC[C@@H]1C[C@@H]1c1cnc[nH]1 | 1.31 | 10 |  |
| N=C(N)SCCc1cnc[nH]1 [IMETIT] |  | 1.9 | EC50 [4]: 51 nM |
| S=C(NC1CCCCC1)N1CCC(c2cnc[nH]2)CC1 [THIOPERAMIDE] |  |  | Ki [5]: 2.65 nM |
| N[C@@H]1C[C@H]1c1cnc[nH]1 [VUF-5296] | 42.2 | 724 |  |
| N[C@H]1C[C@@H]1c1c[nH]cn1 [VUF-5297] | 4.3 | 42 |  |

Source: ChEMBL document CHEMBL1145038 (J Med Chem, 2003)
